Here are results for 5 molecules from ChEMBL document CHEMBL1121465 (J Med Chem, 1980).

Some results are limits rather than exact numbers.

Experiment [1] is filed under the species Mus musculus. Nature of the experiment: Effective dose which decreases the 50% of the lethality induced by bicuculline in mice. It is filed as functional. The method in brief: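 Mice given ip serial doses 30 min before iv bicuculline at 0.9 mg/kg, 10 animals per drug per dose per experiment. ED50, the dose protecting half the mice from lethality, derived by log-probit plot.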

Experiment [2] relates to Mus musculus. Nature of the experiment: Lethal dose which causes death in 50% of the mice within 48 hr of ip administration. In kind it is functional. In short, it runs like this: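 Male albino CD1 mice (18–22 g) dosed intraperitoneally, then returned to home cages, 10 per cage. Deaths per dose were counted at 48 h. LD50 was estimated on log-probit paper.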
Experiment [3] deals with GABA-A receptor; anion channel. Nature of the experiment: Displacement of [3H]gamma-amino butyric acid from Gamma-aminobutyric acid (GABA-A) receptor of rat brain. In general terms: Displacement assays read how much labelled ligand stays bound in the presence of the test substance.
For experiment [4], the species on record is Mus musculus. Nature of the experiment: Effective dose which decreases the 50% of the convulsions induced by bicuculline in mice. It is filed as functional.
The target of experiment [5] is GABA-A receptor; anion channel. The experiment is described as follows: Displacement of [3H]gamma-amino butyric acid from Gamma-aminobutyric acid (GABA-A) receptor of human cerebellar cortex preparation.

Regarding `O=C1NC(=O)C(c2ccccc2)(c2ccccc2)N1` [PHENYTOIN], in experiment [1], it took a dose of 50 mg/kg to reach the 50% effect level (ED50). This molecule displayed an LD50 in experiment [2] of 250 mg/kg. Besides, the Ki in experiment [3] was more than 100 µM.
For the molecule `CCCC(CCC)C(=O)[O-].[Na+]` [VALPROATE SODIUM], the results for the 50% effective dose (ED50) in experiment [1] and in experiment [4] were 130 mg/kg and 33 mg/kg, respectively. Also, the LD50 in experiment [2] came to 1000 mg/kg. The inhibition constant (Ki) is more than 100000 nM in experiment [5] and more than 100 µM in experiment [3].
Take `NCc1cc(=O)[nH]o1` [MUSCIMOL]: the ED50 in experiment [1] is more than 2 mg/kg; in experiment [4], 0.25 mg/kg. The molecule also had an LD50 in experiment [2] of 17 mg/kg. Moreover, the inhibition constant Ki in experiment [5] was found to be 11 nM; in experiment [3], 0.004 µM.
Turning to `O=C([O-])CCC/N=C(\c1ccc(Cl)cc1)c1cc(F)ccc1O.[Na+]`, the figures for the median effective dose (ED50) in experiment [1] and in experiment [4] were 70 mg/kg and 15 mg/kg, respectively. The molecule further registered an LD50 in experiment [2] of 420 mg/kg. The Ki worked out at 680 nM in experiment [5] and 0.59 µM in experiment [3].
Taken in the same sequence, the figures for `NC(=O)CCC/N=C(\c1ccc(Cl)cc1)c1cc(F)ccc1O` [PROGABIDE] were 65 mg/kg, 20 mg/kg, 900 mg/kg, 40000 nM and 14 µM.

What is called ED50 is the dose that gives a 50% effect, or the effect in half of the subjects. Read a high ED50 as a need for a large dose. For orientation: LD50 means the dose at which mortality reaches 50%. In general, Ki refers to the equilibrium dissociation constant of an inhibitor or competing ligand from its target.
